Shown are actives, neighbours in structure and some others; about 2.3% of the full set was active somewhere.
TRPC6 inh: inhibitors of mouse TRPC6 channel. B-score at 10 µM. HEK293-TRPC6, membrane potential dye, ACh-evoked depolarization; active compounds read low. hit rate 1.1% among 310,000. Q61143;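 active means B-score under library mean minus 3 SD, initial fluorescence not abnormally high, positive integrated signal ratio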;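 further: B-score derived from integrated fluorescence ratio over the kinetic read; more negative B-score means stronger inhibition of depolarization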
TRPC4 PAM: allosterically enhances the mouse TRPC4 cation channel; HEK293 TRPC4beta/mu-opioid, DAMGO EC20, Fluo-4 Ca2+ flux; active compounds read high; B-score at 10 µM; Q9QUQ5; hit rate 0.42% among 310,000;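 active means B-score of calcium response area above 5 SD of library B-scores, with initial fluorescence ratio within 5 SD of library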;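 further: B-score of integrated fluorescence ratio over time as area under calcium response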
Target sequence (Q9QUQ5 whole entry, looked up): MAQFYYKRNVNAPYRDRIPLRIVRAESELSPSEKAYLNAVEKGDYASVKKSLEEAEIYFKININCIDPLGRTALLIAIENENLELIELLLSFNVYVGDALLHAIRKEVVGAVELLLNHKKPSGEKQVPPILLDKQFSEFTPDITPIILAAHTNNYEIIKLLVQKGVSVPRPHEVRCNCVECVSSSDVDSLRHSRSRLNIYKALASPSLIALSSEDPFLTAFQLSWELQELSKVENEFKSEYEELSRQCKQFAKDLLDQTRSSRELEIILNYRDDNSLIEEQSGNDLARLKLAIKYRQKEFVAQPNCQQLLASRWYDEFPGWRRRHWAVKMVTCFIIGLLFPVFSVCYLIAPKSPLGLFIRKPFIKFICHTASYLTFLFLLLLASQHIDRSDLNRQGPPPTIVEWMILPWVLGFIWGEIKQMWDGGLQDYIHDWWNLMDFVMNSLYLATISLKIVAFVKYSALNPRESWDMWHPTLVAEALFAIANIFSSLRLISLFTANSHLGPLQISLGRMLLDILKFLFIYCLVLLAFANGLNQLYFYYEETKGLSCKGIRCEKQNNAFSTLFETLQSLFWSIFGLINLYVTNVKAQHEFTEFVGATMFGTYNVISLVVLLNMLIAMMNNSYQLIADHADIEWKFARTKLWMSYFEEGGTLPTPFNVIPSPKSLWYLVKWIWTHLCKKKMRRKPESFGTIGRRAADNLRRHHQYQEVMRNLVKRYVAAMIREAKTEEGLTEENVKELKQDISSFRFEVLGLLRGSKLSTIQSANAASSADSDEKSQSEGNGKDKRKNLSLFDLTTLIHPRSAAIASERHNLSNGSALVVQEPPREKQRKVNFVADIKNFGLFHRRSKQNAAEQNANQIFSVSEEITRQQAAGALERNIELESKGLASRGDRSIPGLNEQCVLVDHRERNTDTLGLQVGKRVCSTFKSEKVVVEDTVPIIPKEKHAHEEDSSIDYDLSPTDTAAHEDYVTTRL
TRPC6 act: activators of mouse TRPC6 channel | AID 2550 | hit rate 0.13% among 310,000 | HEK293-TRPC6 membrane potential dye fluorescence; active compounds read high | B-score at 10 µM;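 active means B-score of the integrated fluorescence ratio above library mean plus 3 SD, and starting fluorescence ratio within library mean plus 5 SD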;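 further: higher score means more depolarization so channel activation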
TRPC4 block: TRPC4 (mouse) channel inhibition; Q9QUQ5; HEK293 TRPC4beta/mu-opioid, DAMGO-evoked Fluo4 calcium flux; active compounds read low; B-score at 10 µM; hit rate 0.39% among 300,000;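 active means B-score over 3 SD under the library average, no early fluorescence shift, positive overall ratio signal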
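Material: HEK293 cells with stable TRPC4beta plus mu-opioid receptor expression / Probe or stimulus: DAMGO in two steps, submaximal then maximal / Compound: single concentration per test compound / Technique: kinetic Fluo4 fluorescence imaging of calcium influx / Read-out: per-well B score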
TRPC4 act: TRPC4 (mouse) channel activation; Q9QUQ5; B-score at 10 µM; HEK293 TRPC4beta/mu-opioid, Fluo4 calcium fluorescence; active compounds read high; AID 2237; hit rate 0.49% among 310,000;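 active means B-score above 5 SD of library B-scores, and initial fluorescence ratio not above library mean plus 5 SD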;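 further: positive B-score marks a calcium rise read as TRPC4 activation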
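Material: HEK293 stable line with TRPC4beta plus mu-opioid receptor; technique: Fluo4 calcium-sensitive dye fluorescence, kinetic, 1 Hz baseline; timing: Fluo4 dye loading 45 min at room temperature, 110 s recording; controls: assay buffer as low control, maximal DAMGO as high control; read-out: integrated baseline-normalised fluorescence ratio, converted to per-well B score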
TRPC4 sel inh 2: second selectivity test of TRPC6 inhibitors: effect on mouse TRPC4; shares compounds with TRPC6 inh; HEK293 TRPC4/MOR, membrane potential dye fluorescence; channel activated by saturating DAMGO dose; inhibition, % at 10 µM; hit rate 42% among 920; AID 2776;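 active means compounds whose fluorescence signal differed from control wells by over 3 SD, either direction, in both duplicate plates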
TRPC4 spec: tests whether TRPC6 inhibitors also affect mouse TRPC4; activity change, negative = inhibition, % at 10 µM; hit rate 61% among 920; HEK293 TRPC4/mu-opioid, membrane potential fluorescence; shares compounds with TRPC6 inh;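 active means rise or fall in signal beyond 3 SD of buffer-only wells in both replicate plates, either sign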;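 further: integrated kinetic ratio of fluorescence range over baseline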
HEK293 MPD ctr 2-1: second counter-screen for TRPC6 inhibitors: parental HEK293 cells; AID 2779; parental HEK293 membrane potential dye fluorescence; maximal acetylcholine challenge after compound addition; signal change vs control, % at 10 µM; shares compounds with TRPC6 inh; hit rate 31% among 920;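 active means membrane potential signal moving either way by over 3 SD of the maximum-effect control, in both duplicate plates, meaning non-specific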
HEK293 MPD ctr-1: parental HEK293 nonspecific activity of TRPC6 inhibitors | shares compounds with TRPC6 inh | parental HEK293 membrane potential dye fluorescence | membrane potential signal change, % at 10 µM | hit rate 60% among 920 | AID 2780;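 active means membrane potential signal shifting up or down by more than 3 SD of buffer-only wells, on both duplicate plates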
HEK293 MPD ctr-2: counter-screen for TRPC6 modulators: effect in parental HEK293 cells; shares compounds with TRPC6 inh; membrane potential dye fluorescence; hit rate 51% among 2,400; membrane potential signal change, % at 10 µM;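 active means membrane potential signal moves up or down beyond 5 SD from buffer-only wells, on both duplicate plates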
HEK293 MPD ctr 2-2: second counter-screen for TRPC6 modulators: effect in parental HEK293 cells | hit rate 14% among 2,400 | AID 488926 | membrane potential dye fluorescence; after compound, maximal acetylcholine stimulation | inhibition, % at 10 µM | shares compounds with TRPC6 inh;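 active means membrane potential signal drops by more than 5 SD from the mean control signal, in both duplicate plates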;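 further: plate controls were acetylcholine ECmax control wells for no effect and buffer only wells for full effect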
TRPC4/MOR mod: tests whether TRPC6 modulators also affect mouse TRPC4; shares compounds with TRPC6 inh; percent change from control (negative = decrease, positive = increase), % at 10 µM; AID 488927; HEK293 TRPC4/mu-opioid, membrane potential fluorescence; hit rate 69% among 2,400;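 active means membrane potential signal moved up or down beyond 5 SD of buffer control wells, in both duplicate plates, actives on both sides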;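 further: plate controls were assay buffer wells for no effect and DAMGO maximal-effect wells for full effect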
TRPC4/MOR inh 2: second check of whether TRPC6 modulators also affect mouse TRPC4; shares compounds with TRPC6 inh; HEK293 TRPC4/mu-opioid, membrane potential dye fluorescence; stimulated with maximal-effect DAMGO; inhibition, % at 10 µM; hit rate 55% among 2,400; AID 488928;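 active means drop in membrane potential signal beyond 5 SD of the control wells in both duplicate plates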;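 further: TRPC4 counter screen for TRPC6 hits run under conditions tuned for TRPC6 not TRPC4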
TRPC6 block conf: confirmation of mouse TRPC6 inhibitors; shares compounds with TRPC6 inh; HEK293-TRPC6, membrane potential dye, ACh-evoked depolarization; inhibition, % at 10 µM; hit rate 43% among 3,300;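 active means fluorescence ratio falls more than 5 SD below the full-stimulation control mean, in both duplicate runs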;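 further: integrated fluorescence ratio of peak minus minimum over baseline after agonist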
TRPC6 act conf: confirmation of mouse TRPC6 activators; shares compounds with TRPC6 inh; HEK293-TRPC6 membrane potential dye fluorescence, FDSS; activation, % at 10 µM; hit rate 11% among 2,800; AID 488961;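 active means ratio signal rise beyond 5 SD above unstimulated control wells' mean, seen in both duplicate runs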;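 further: plate controls were buffer EC0 wells for no effect and acetylcholine ECmax response for full effect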
An asterisk follows results filed as active; i = inactive; x = no result given.

SMILES	TRPC6 inh	TRPC4 PAM	TRPC6 act	TRPC4 block	TRPC4 act	HEK293 MPD ctr-2	HEK293 MPD ctr 2-2	TRPC4/MOR mod	TRPC4/MOR inh 2	TRPC6 block conf	TRPC6 act conf	others
COc1ccc(/C=N/Nc2ccccn2)cc1OC	-5.8*	i	i	i	i	-121%*	i	-22%*	36%*	i	i
CCN(CC)CCn1c(=O)n(-c2ccc(Cl)cc2)c(=O)c2c3c(sc21)CN(C)CC3	i	i	i	i	i	x	x	x	x	x	x
CN(C)S(=O)(=O)c1cccc(C(=O)Nc2ccc(S(=O)(=O)N3CCCC3)cc2)c1	-5.2*	i	i	x	i	i	i	i	i	i	i
COCCN(CCOC)c1nc(S(=O)(=O)c2ccc(C)cc2)c(Cl)s1	-5.4*	i	i	i	i	106%*	i	24%*	i	i	x
COc1cc(C2C(C#N)=C(N)Oc3cc(N(C)C)ccc32)cc2c1OCO2 (configuration not stated)	i	i	12*	i	64*	256%*	i	53%*	i	i	62%*
Nc1[nH]n2c(=O)cc(-c3ccccc3)nc2c1N=Nc1ccccc1	-8*	i	i	i	i	x	x	x	x	77%*	i	TRPC4 sel inh 2=50%*;TRPC4 spec=-20%*;HEK293 MPD ctr 2-1=i;HEK293 MPD ctr-1=-316%*
CN(C)CCCN(C(=O)c1ccco1)c1nc2ccc(F)cc2s1	-5.6*	i	i	i	i	-150%*	78%*	-39%*	84%*	64%*	i
CN(C)CCNS(=O)(=O)c1ccc(N2CCN(c3ccc(F)cc3)CC2)c([N+](=O)[O-])c1	-7*	i	i	i	i	x	x	x	x	52%*	i	TRPC4 sel inh 2=40%*;TRPC4 spec=-14%*;HEK293 MPD ctr 2-1=i;HEK293 MPD ctr-1=-278%*
CN1C(=O)C2(OCC(CO)([N+](=O)[O-])CO2)c2ccccc21 (configuration not stated)	i	i	i	i	i	x	x	x	x	x	x
COC(=O)C1(C)NC(c2ccc(OC)cc2)C2C(=O)N(c3ccccc3)C(=O)C21 (configuration not stated)	-7.8*	i	i	i	i	x	x	x	x	i	i	TRPC4 sel inh 2=i;TRPC4 spec=i;HEK293 MPD ctr 2-1=i;HEK293 MPD ctr-1=i
Cc1cc(=O)n2c3ccccc3n(CC(O)CN3CCCCC3)c2c1C#N (configuration not stated)	-8.3*	i	i	i	i	x	x	x	x	63%*	i	TRPC4 sel inh 2=50%*;TRPC4 spec=-21%*;HEK293 MPD ctr 2-1=i;HEK293 MPD ctr-1=-365%*
Cc1cc(C)n(-c2nc(SCCN(C)C)c3c4c(sc3n2)COC(C)(C)C4)n1	-9.8*	i	i	i	i	x	x	x	x	57%*	i	TRPC4 sel inh 2=48%*;TRPC4 spec=-15%*;HEK293 MPD ctr 2-1=i;HEK293 MPD ctr-1=-304%*
CCn1c(COC(=O)CNC(=O)c2ccccc2F)nc2cc(S(=O)(=O)N(C)C)ccc21	i	i	i	i	i	x	x	x	x	x	x
Cc1cc(C)c2nc(C)cc(Nc3ccc(C(=O)NCCO)cc3)c2c1	-10*	i	i	i	i	x	x	x	x	56%*	i	TRPC4 sel inh 2=i;TRPC4 spec=-20%*;HEK293 MPD ctr 2-1=-46%*;HEK293 MPD ctr-1=-308%*
COc1ccc2cc(C(=O)/C=C/c3cc(OC)c(O)c(OC)c3)ccc2c1	i	i	i	i	i	x	x	x	x	x	x
Cc1c(Cl)c([N+](=O)[O-])nn1CCCC(=O)Nc1c(C)n(C)n(-c2ccccc2)c1=O	-6.5*	i	i	i	i	i	i	i	i	i	i
O=C(Nc1ccccc1Oc1ccccc1)c1cccs1	i	i	i	i	i	x	x	x	x	x	x
Cc1cc(C)c2sc(N(CCCN(C)C)C(=O)c3ccc(Br)s3)nc2c1	-9.6*	i	i	i	i	x	x	x	x	78%*	i	TRPC4 sel inh 2=35%*;TRPC4 spec=-17%*;HEK293 MPD ctr 2-1=i;HEK293 MPD ctr-1=i
O=C(NCCCN1CCOCC1)c1ccc2c(c1)N(Cc1c(F)cccc1Cl)C(=O)CS2	i	i	i	i	i	x	x	x	x	x	x
CN(C)CCC(Oc1ccccc1OCc1ccccc1)c1ccccc1 (configuration not stated)	-5.9*	i	i	i	i	257%*	i	49%*	85%*	44%*	x
COc1ccc2c(c1)C(C)=CC(C)(C)N2S(=O)(=O)c1ccc(NC(C)=O)cc1	i	i	14*	i	i	i	i	10%*	i	i	i
O=C(NC(c1ccccc1)c1ccccc1)c1ccc(=O)[nH]n1	i	i	i	i	i	x	x	x	x	x	x
CC(C)(C)c1ccc(S(=O)(=O)Nc2cccc(C3OCCCO3)c2)cc1	i	i	i	i	i	x	x	x	x	x	x
COc1cc(C2C(C(=O)c3ccc(C)o3)=C(O)C(=O)N2CCN2CCOCC2)ccc1OCCC(C)C (configuration not stated)	i	i	i	i	i	x	x	x	x	x	x
CCOC(=O)C1=NNC(C(=O)c2ccc(Cl)cc2)C1c1ccccc1 (configuration not stated)	i	i	i	i	i	x	x	x	x	x	x
CCOc1cc(/C=C2\SC(=NC)N(C)C2=O)cc(Cl)c1OC(C)=O	-5*	i	i	i	i	i	i	i	i	i	i
